Data set [1] is described as follows: Metabolic stability […] assessed as alpha-chymotrypsin-mediated compound degradation after 6 hrs by LC-MS analysis. Format: ADME, cell-free. To be noted: read-out: Drug degradation. A digest of the protocol: (§1)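 Digestion with α-chymotrypsin at an enzyme:substrate ratio of 1:50 (w/w) in 100 mM Tris-HCl/10 mM CaCl₂, pH 7.8, at 25°C. Aliquots taken at 5 min and 1, 2, 4, 6, 8 and 24 h, quenched with acetic acid, and analysed by LC-MS for intact conjugate and cleavage fragments.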

The test system of data set [2] is Serum. Description: Metabolic stability […] assessed as alpha-chymotrypsin-mediated compound degradation after 24 hrs by LC-MS analysis. Format: ADME, cell-free. A digest of the protocol: as §1
A short description of data set [3]: Drug metabolism in rat liver lysosomal homogenate after 2 hrs by LC-MS analysis. The class given is ADME, tissue-based. The note with it: tissue homogenate. A digest of the protocol:
(§2)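 Conjugate at 0.1 µg/µL in 0.2 M NaOAc pH 5.0, mixed 1:1 (w/w) with rat liver lysosomal homogenate (protein 17.4 µg/µL by BCA). Incubated at 37°C; aliquots taken at 5 min and 1, 2, 4, 6, 8 and 24 h. Fragments identified by ESI ion-trap LC-MS on a C18 column with a formic acid/acetonitrile gradient, positive mode, m/z 100–2500.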

Data set [4] deals with HT-29. Put plainly: Cellular uptake in human HT-29 cells after 6 hrs by flow cytometer. The class given is ADME, cell-based. To be noted: ht-29, 6 h. A digest of the protocol:
(§3)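 Cells plated at 1 x 10^5 per well, grown 24 h at 37°C, then exposed to conjugate in serum-free medium (0.16–100 µM) for 6 h at 37°C. Cells detached with trypsin/EDTA, resuspended in FCS-free medium and analysed by flow cytometry. Read-out is the percentage of daunorubicin-positive living cells. Duplicate samples at each concentration; each experiment repeated twice.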

Data set [5] deals with MCF7. Description: Cellular uptake in human MCF7 cells after 6 hrs by flow cytometer. The class given is ADME, cell-based. To be noted: mcf7, 6 h. A digest of the protocol: as §3
The test system of data set [6] is HT-29. Description: Cellular uptake in human HT-29 cells at 20 uM after 6 hrs by flow cytometer. Format: ADME, cell-based. The note with it: ht-29, 6 h. A digest of the protocol: (§4)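 Cells were seeded at 1 x 10^5 per well and grown 24 h. MCF-7 were kept in DMEM and HT-29 in RPMI-1640, each with 10% FCS, at 37°C and 5% CO2. Cells were exposed to bioconjugate in serum-free medium (0.16–100 µM) for 6 h at 37°C, then detached with trypsin/EDTA. Flow cytometry gave % daunorubicin-positive living cells; duplicates, two independent experiments, mean ± SD.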

Data set [7] concerns HT-29. Put plainly: Cellular uptake in human HT-29 cells at 100 uM after 6 hrs by flow cytometer. Format: ADME, cell-based. To be noted: ht-29, 6 h. The gist of the method:
as §4

Data set [8] deals with MCF7. Put plainly: Cellular uptake in human MCF7 cells at 20 uM after 6 hrs by flow cytometer. Format: ADME, cell-based. To be noted: mcf7, 6 h. The gist of the method:
as §4

In data set [9] the test system is MCF7. Description: Cellular uptake in human MCF7 cells at 100 uM after 6 hrs by flow cytometer. To be noted: mcf7, 6 h. The class given is ADME, cell-based. A digest of the protocol:
as §4

In data set [10] the test system is HT-29. Description: Cytostatic activity against human HT-29 cells compound incubated for 6 hrs followed by compound wash out measured after 72 hrs by MTT assay. The class given is functional, cell-based. The gist of the method: (§5)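 Cells plated at 5×10^3 per well and grown 24 h. Exposed 6 h to compound in serum-free RPMI-1640 (2.6×10^-4–10^2 µM, six parallels per concentration), washed twice, then cultured 72 h in serum-containing medium. MTT added at 367 µg/mL final for 3.5 h; crystals dissolved in DMSO; OD540 minus OD620 read. Cytostasis% = [1−(OD_treated/OD_control)]×100; IC50 taken from a sigmoidal fit. Three independent experiments, averaged.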

For data set [11], the system named is MCF7. Put plainly: Cytostatic activity against human MCF7 cells compound incubated for 6 hrs followed by compound wash out measured after 72 hrs by MTT assay. The class given is functional, cell-based. A digest of the protocol:
as §5

Data set [12] can be described thus: Chemical stability of the compound in serum-free DMEM cell culture media after 6 hrs by RP-HPLC analysis. Format: physicochemical. The gist of the method: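 Conjugate dissolved in water (20% of final volume), then diluted with serum-free DMEM to a final 0.5 mg/mL. Incubated at 37°C for 6 h with hourly sampling. Monitored by analytical RP-HPLC on a C18 or CN column, gradient of 0.1% TFA water/MeCN, detection at 220 nm.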

A short description of data set [13]: Metabolic stability in human serum assessed as alpha-chymotrypsin-mediated compound degradation after 4 hrs by LC-MS analysis. The class given is ADME, cell-free. To be noted: Tris-HCl/CaCl2 buffer; in the assay text read “in Tris-HCl/CaCl2 buffer” for “in human serum”; read-out: Drug degradation. The gist of the method: as §1
A short description of data set [14]: Drug metabolism in rat liver lysosomal homogenate after 24 hrs by LC-MS analysis. The class given is ADME, tissue-based. The note with it: tissue homogenate. A digest of the protocol: as §2
A short description of data set [15]: Metabolic stability in presence of alpha-chymotrypsin assessed as compound remaining after 6 hrs by LC-MS analysis.

For `COc1cccc2c1C(=O)c1c(O)c3c(c(O)c1C2=O)C[C@@](O)(/C(C)=N/OCC(=O)NCCCC[C@H](NC(=O)[C@H](Cc1c[nH]c2ccccc12)NC(=O)[C@H](CC(=O)O)NC(=O)[C@H](Cc1cnc[nH]1)NC(=O)[C@H](CCCCNC(=O)C(C)C)NC(=O)[C@H](Cc1c[nH]c2ccccc12)NC(=O)[C@H](Cc1cnc[nH]1)NC(=O)[C@@H]1CCC(=O)N1)C(=O)N1CCC[C@H]1C(=O)NCC(N)=O)C[C@@H]3O[C@H]1C[C@H](N)[C@H](O)[C@H](C)O1`, in data set [1], the metabolised at 6 h turned out to be 90%. The Stability result is listed as “Unstable” in data set [2] and “Stable” in data set [12]. Moreover, the Drug metabolism entry in data set [3] and in [14] was “Active” throughout. Moreover, the Drug uptake result was “Dose-dependent effect” in data set [4]; “Dose-dependent effect” in [5]; 96.9% in [6]; 99.9% in [7]; 93.3% in [8]; 99.7% in [9]. Also, the figures for the IC50 in data set [10] and in data set [11] were 2000 nM and 2200 nM, respectively. The metabolised at 4 h in data set [13] came out at 60%. Moreover, the amount remaining at 6 h in data set [15] came out at 10%.
